In BindingDB's records for doi:10.1016/j.bmcl.2015.12.102 (Reset Therapeutics, 2016) one finds EC50 data, which are given here for 41 compounds.

Some results are limits rather than exact numbers.

This assay concerns the target T1, Period circadian protein homolog 2 (Homo sapiens, UniProt O15055).
T1 sequence (O15055 whole entry): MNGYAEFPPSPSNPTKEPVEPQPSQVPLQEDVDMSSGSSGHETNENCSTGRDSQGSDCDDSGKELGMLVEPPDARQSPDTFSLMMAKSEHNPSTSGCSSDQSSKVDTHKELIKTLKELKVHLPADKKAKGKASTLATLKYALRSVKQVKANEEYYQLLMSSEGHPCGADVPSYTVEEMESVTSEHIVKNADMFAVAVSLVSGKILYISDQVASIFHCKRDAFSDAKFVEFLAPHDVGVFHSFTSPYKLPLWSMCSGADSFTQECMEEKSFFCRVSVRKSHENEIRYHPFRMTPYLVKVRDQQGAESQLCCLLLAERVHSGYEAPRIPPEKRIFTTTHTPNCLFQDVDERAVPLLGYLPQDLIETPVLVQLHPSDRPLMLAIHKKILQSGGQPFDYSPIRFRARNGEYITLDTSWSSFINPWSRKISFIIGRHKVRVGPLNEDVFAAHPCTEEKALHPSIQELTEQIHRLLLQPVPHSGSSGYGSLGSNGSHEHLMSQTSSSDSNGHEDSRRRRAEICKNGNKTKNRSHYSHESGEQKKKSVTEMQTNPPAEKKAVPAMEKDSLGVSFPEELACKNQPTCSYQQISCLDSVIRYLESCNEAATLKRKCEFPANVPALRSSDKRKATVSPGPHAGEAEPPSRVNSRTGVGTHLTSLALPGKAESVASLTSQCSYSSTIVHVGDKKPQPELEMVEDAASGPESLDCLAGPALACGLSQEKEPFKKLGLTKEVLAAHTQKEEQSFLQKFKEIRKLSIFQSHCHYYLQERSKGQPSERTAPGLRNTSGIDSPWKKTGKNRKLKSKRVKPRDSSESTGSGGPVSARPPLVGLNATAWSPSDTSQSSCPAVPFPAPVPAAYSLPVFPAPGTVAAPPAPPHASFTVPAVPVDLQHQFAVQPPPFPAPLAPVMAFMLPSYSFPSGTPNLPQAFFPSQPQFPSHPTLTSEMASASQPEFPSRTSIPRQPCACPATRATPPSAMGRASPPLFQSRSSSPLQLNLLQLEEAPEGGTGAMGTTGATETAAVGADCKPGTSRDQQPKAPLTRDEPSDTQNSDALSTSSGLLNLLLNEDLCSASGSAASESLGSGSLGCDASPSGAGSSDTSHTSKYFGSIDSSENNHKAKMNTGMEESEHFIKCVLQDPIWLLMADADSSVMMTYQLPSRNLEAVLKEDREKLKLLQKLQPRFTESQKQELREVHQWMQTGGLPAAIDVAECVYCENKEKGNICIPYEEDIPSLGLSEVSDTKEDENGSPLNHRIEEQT
Description: Reduction of amplitude effect of PER2 in human U2OS cells harboring Per2-dLuc luciferase reporter gene assessed as effects on circadian rhythms. The method in brief:
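Human osteosarcoma U2OS cells carrying a Per2-dLuc luciferase reporter, treated continuously; circadian luminescence rhythm amplitude followed. 8-point threefold dilution series; EC50 taken as concentration giving 50% of the compound's own maximal response (titrations without plateau give no EC50).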

One may read the EC50 as the concentration at which the effect is half-maximal. With `O=S(=O)(C1CCCCC1)N(Cc1ccco1)CC(O)Cn1c2ccccc2c2ccccc21` (stereo unspecified), the EC50 amounted to 1000 nM.

In the case of `COCCS(=O)(=O)N(Cc1ccco1)CC(O)Cn1c2ccccc2c2ccccc21` (stereo unspecified), the EC50 amounted to 288 nM.

For `O=S(=O)(C1CC1)N(Cc1ccco1)CC(O)Cn1c2ccccc2c2ccccc21` (stereo unspecified), the EC50 is 557 nM.

For `CCCCS(=O)(=O)N(Cc1ccco1)CC(O)Cn1c2ccccc2c2ccccc21` (stereo unspecified), the 50% effective concentration (EC50) stood at 374 nM.

As for `CC(C)CS(=O)(=O)N(Cc1ccco1)CC(O)Cn1c2ccccc2c2ccccc21` (stereo unspecified), the EC50 is 361 nM.

Turning to `O=S(=O)(C1CCOC1)N(Cc1ccco1)CC(O)Cn1c2ccccc2c2ccccc21` (stereo unspecified), the EC50 worked out at 1180 nM.

With `CC(C)S(=O)(=O)N(Cc1ccco1)CC(O)Cn1c2ccccc2c2ccccc21` (stereo unspecified), the EC50 came to 438 nM.

As for `CCCS(=O)(=O)N(Cc1ccco1)CC(O)Cn1c2ccccc2c2ccccc21` (stereo unspecified), the EC50 was 516 nM.

As to `CCS(=O)(=O)N(Cc1ccco1)CC(O)Cn1c2ccccc2c2ccccc21` (stereo unspecified), the EC50 stood at 197 nM.

As for `CS(=O)(=O)N(CC(O)Cn1c2ccccc2c2ccccc21)c1ccccn1` (stereo unspecified), the EC50 was > 10000 nM.

On to `CS(=O)(=O)N(CC(O)Cn1c2ccccc2c2ccccc21)C1CCCC1` (stereo unspecified), for which the EC50 was 308 nM.

In the case of `CS(=O)(=O)N(CC(O)Cn1c2ccccc2c2ccccc21)C1CCCCC1` (stereo unspecified), the EC50 came to 532 nM.

In the case of `CS(=O)(=O)N(CC(O)Cn1c2ccccc2c2ccccc21)C1COC1` (stereo unspecified), the EC50 worked out at 3530 nM.

As for `CS(=O)(=O)N(CC(O)Cn1c2ccccc2c2ccccc21)C1CCOCC1` (stereo unspecified), the EC50 was 819 nM.

For the compound `CS(=O)(=O)N(CC(O)Cn1c2ccccc2c2ccccc21)C1CC(F)(F)C1` (stereo unspecified), the 50% effective concentration (EC50) worked out at 1270 nM.

For `CS(=O)(=O)N(CC(O)Cn1c2ccccc2c2ccccc21)C1CCC(F)(F)CC1` (stereo unspecified), the EC50 turned out to be 690 nM.

With `COCCN(CC(O)Cn1c2ccccc2c2ccccc21)S(C)(=O)=O` (stereo unspecified), the EC50 is 1020 nM.

Take `CS(=O)(=O)N(CC(O)Cn1c2ccccc2c2ccccc21)c1ccccc1` (stereo unspecified): the EC50 was 272 nM.

For the compound `CS(=O)(=O)N(CC(O)Cn1c2ccccc2c2ccccc21)c1ccccc1F` (stereo unspecified), the EC50 is 2550 nM.

Turning to `CS(=O)(=O)N(CC(O)Cn1c2ccccc2c2ccccc21)c1cccc(F)c1` (stereo unspecified), the EC50 is 400 nM.

`CS(=O)(=O)N(CC(O)Cn1c2ccccc2c2ccccc21)c1ccc(F)cc1` (stereo unspecified): the concentration for a half-maximal effect (EC50) is 939 nM.

As for `CS(=O)(=O)N(Cc1ccccc1)CC(O)Cn1c2ccccc2c2ccccc21` (stereo unspecified), the EC50 was 818 nM.

On to `O=S1(=O)CCN1CC(O)Cn1c2ccccc2c2ccccc21` (stereo unspecified), for which the EC50 is 190 nM.

Take `O=S1(=O)CCCN1CC(O)Cn1c2ccccc2c2ccccc21` (stereo unspecified): the EC50 was 144 nM.

`O=S1(=O)CCCCN1CC(O)Cn1c2ccccc2c2ccccc21` (stereo unspecified): the EC50 was 173 nM.

For `O=S1(=O)COCCN1CC(O)Cn1c2ccccc2c2ccccc21` (stereo unspecified), the EC50 is 73 nM.

On to `O=S1(=O)NCCN1CC(O)Cn1c2ccccc2c2ccccc21` (stereo unspecified), for which the EC50 came to 42 nM.

With `CN1CCN(CC(O)Cn2c3ccccc3c3ccccc32)S1(=O)=O` (stereo unspecified), the EC50 was found to be 132 nM.

Turning to `O=S1(=O)NCCCN1CC(O)Cn1c2ccccc2c2ccccc21` (stereo unspecified), the half-maximal effective concentration (EC50) worked out at 384 nM.

As to `CN1CCCN(CC(O)Cn2c3ccccc3c3ccccc32)S1(=O)=O` (stereo unspecified), the EC50 was 726 nM.

As for `O=S(=O)(c1ccccc1)N(Cc1ccco1)CC(O)Cn1c2ccccc2c2ccccc21` (stereo unspecified), the EC50 is 1090 nM.

For the compound `O=S(=O)(Cc1ccccc1)N(Cc1ccco1)CC(O)Cn1c2ccccc2c2ccccc21` (stereo unspecified), the EC50 was 415 nM.

Take `CS(=O)(=O)NCC(O)Cn1c2ccccc2c2ccccc21` (stereo unspecified): the EC50 stood at 479 nM.

Turning to `CN(CC(O)Cn1c2ccccc2c2ccccc21)S(C)(=O)=O` (stereo unspecified), the EC50 is 781 nM.

On to `CCN(CC(O)Cn1c2ccccc2c2ccccc21)S(C)(=O)=O` (stereo unspecified), for which the EC50 came to 505 nM.

`CCCN(CC(O)Cn1c2ccccc2c2ccccc21)S(C)(=O)=O` (stereo unspecified): the 50% effective concentration (EC50) turned out to be 408 nM.

In the case of `CC(C)N(CC(O)Cn1c2ccccc2c2ccccc21)S(C)(=O)=O` (stereo unspecified), the EC50 was 511 nM.

For `CC(C)CN(CC(O)Cn1c2ccccc2c2ccccc21)S(C)(=O)=O` (stereo unspecified), the EC50 was 178 nM.

Consider `CS(=O)(=O)N(CC(O)Cn1c2ccccc2c2ccccc21)C1CC1` (stereo unspecified), for which the concentration for a half-maximal effect (EC50) worked out at 446 nM.

Regarding `CS(=O)(=O)N(CC(O)Cn1c2ccccc2c2ccccc21)C1CCC1` (stereo unspecified), the EC50 turned out to be 129 nM.

`CS(=O)(=O)N(Cc1ccco1)CC(O)Cn1c2ccccc2c2ccccc21` (stereo unspecified) [N-(3-carbazol-9-yl-2-hydroxypropyl)-N-(furan-2-ylmethyl)methanesulfonamide]: the EC50 is 870 nM.
